# Reference: ChEMBL document CHEMBL1141693, “Discovery of benzoylpiperazines as a novel class of potent and selective GlyT1 inhibitors” (Bioorg Med Chem Lett, 2008)
# Key:
# [1] = target: T1, Sodium- and chloride-dependent glycine transporter 1 (Homo sapiens, UniProt P48067); assay: Inhibition of [3H]glycine uptake at human glycine transporter 1 expressed in CHO cells by scintillation counter; assay type: cell-based
# T1 sequence (P48067 whole entry): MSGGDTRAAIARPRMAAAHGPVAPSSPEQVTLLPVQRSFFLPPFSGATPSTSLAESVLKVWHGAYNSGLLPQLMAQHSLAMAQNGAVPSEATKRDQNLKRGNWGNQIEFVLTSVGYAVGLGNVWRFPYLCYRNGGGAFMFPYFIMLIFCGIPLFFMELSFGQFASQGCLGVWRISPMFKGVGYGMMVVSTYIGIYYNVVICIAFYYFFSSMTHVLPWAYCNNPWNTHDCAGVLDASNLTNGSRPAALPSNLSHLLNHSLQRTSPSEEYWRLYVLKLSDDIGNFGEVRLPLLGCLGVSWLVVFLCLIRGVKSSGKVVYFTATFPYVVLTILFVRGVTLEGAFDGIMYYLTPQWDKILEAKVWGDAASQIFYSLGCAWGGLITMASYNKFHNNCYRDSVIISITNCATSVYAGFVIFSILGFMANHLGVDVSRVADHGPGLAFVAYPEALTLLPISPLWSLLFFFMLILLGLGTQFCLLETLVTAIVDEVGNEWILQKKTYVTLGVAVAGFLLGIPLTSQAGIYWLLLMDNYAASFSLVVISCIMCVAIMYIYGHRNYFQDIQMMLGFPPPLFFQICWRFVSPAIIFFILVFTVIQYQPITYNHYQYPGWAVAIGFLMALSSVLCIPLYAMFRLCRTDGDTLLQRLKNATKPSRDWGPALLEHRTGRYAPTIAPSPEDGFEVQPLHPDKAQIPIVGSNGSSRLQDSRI
# [2] = target: T2, Sodium- and chloride-dependent glycine transporter 2 (Homo sapiens, UniProt Q9Y345); assay: Inhibition of [3H]glycine uptake at human glycine transporter 2 expressed in CHO cells by scintillation counter; assay type: cell-based
# T2 sequence (Q9Y345 whole entry): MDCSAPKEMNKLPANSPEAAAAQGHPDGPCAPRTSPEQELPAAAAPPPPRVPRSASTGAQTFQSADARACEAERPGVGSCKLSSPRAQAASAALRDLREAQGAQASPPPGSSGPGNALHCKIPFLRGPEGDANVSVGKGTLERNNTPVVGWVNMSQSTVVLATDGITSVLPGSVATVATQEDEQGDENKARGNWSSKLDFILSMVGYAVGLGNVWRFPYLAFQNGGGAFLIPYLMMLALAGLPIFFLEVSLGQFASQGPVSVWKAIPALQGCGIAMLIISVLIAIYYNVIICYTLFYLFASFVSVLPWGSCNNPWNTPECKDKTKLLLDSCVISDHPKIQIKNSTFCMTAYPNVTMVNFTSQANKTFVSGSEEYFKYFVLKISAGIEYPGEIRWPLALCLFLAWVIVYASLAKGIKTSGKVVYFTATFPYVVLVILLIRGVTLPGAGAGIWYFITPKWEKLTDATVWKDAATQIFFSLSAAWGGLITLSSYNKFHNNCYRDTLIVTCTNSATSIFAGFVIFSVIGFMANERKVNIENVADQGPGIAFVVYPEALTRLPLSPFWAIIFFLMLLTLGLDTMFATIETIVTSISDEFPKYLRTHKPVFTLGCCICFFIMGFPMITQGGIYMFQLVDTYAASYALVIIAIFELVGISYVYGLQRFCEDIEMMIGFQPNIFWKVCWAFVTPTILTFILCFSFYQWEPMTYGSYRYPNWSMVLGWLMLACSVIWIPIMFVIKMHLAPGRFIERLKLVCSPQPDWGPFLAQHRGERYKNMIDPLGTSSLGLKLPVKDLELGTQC
# How it was run: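 [³H]-glycine uptake inhibition in cells transfected with human GlyT2 cDNA. EC50 is the average of at least two independent experiments.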
# [3] = Metabolic stability in mouse liver microsomes assessed as intrinsic clearance per […] of protein; assay type: ADME, Microsome
# How it was run: (§1)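 Intrinsic clearance measured in liver microsomes from rat, mouse or human, expressed per mg microsomal protein.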
# [4] = Aqueous solubility in phosphate buffer at pH 6.5 by lyophilization solubility assay; assay type: physicochemical
# How it was run: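 Aqueous solubility was measured at pH 6.5 in a lyophilization solubility assay.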
# Liver microsomes [5] = assay: Metabolic stability in human liver microsomes assessed as intrinsic clearance per […] of protein; assay type: ADME, Microsome; how it was run: as §1
# [6] = Membrane permeability by PAMPA; assay type: ADME; details: read-out: permeability
# How it was run: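 PAMPA artificial-membrane permeation, reported as the permeation constant Pe in 10^-6 cm/s.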
# Homo sapiens = species on record: Homo sapiens; assay: Selectivity ratio of IC50 for human glycine transporter 2 to IC50 for human glycine transporter 1
# How it was run: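 [³H]-glycine uptake inhibition in cells transfected with human GlyT1 or human GlyT2 cDNA. Each EC50 is the average of at least two independent experiments. Selectivity is the ratio of GlyT2 EC50 to GlyT1 EC50.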
# Liver microsomes [7] = assay: Metabolic stability in rat liver microsomes assessed as intrinsic clearance per […] of protein; assay type: ADME, Microsome; how it was run: as §1
Structure (SMILES),EC50 [1],EC50 [2],also measured
CC(=O)c1ccc(N2CCN(C(=O)c3cc([N+](=O)[O-])ccc3NC(C)C)CC2)c(F)c1,2 nM,10000 nM,
CC(=O)c1ccc(N2CCN(C(=O)c3cccc([N+](=O)[O-])c3)CC2)c(F)c1,32000 nM,24500 nM,
CC(=O)c1ccc(N2CCN(C(=O)c3cc(S(=O)(=O)Cc4ccccc4)ccc3N3CCOCC3)CC2)c(F)c1,> 30000 nM,> 30000 nM,
CC(=O)c1ccc(N2CCN(C(=O)c3cc([N+](=O)[O-])ccc3N(C)C)CC2)c(F)c1,500 nM,2000 nM,
CC(C)Oc1ccc(S(C)(=O)=O)cc1C(=O)N1CCN(c2ccc(C(F)(F)F)cc2)CC1,82 nM,,clearance [3]: 0 µL/min/mg; solubility [4]: 62 µg/mL; clearance (Liver microsomes [5]): 0 µL/min/mg
Cc1ccccc1N1CCN(C(=O)c2cc([N+](=O)[O-])ccc2N2CCOCC2)CC1,> 10000 nM,14200 nM,
O=C(c1cc([N+](=O)[O-])ccc1N1CCOCC1)N1CCN(c2ccc(C(F)(F)F)cc2)CC1,100 nM,3300 nM,
CNc1ccc([N+](=O)[O-])cc1C(=O)N1CCN(c2ccc(C(C)=O)cc2F)CC1,1900 nM,1400 nM,
CC(=O)c1ccc(N2CCN(C(=O)c3cc(S(N)(=O)=O)ccc3N3CCOCC3)CC2)c(F)c1,120 nM,> 30000 nM,Papp [6]: 3.3 ×10⁻⁶ cm/s; solubility [4]: 308 µg/mL; Ratio EC50 (Homo sapiens): > 250; clearance (Liver microsomes [5]): 31 µL/min/mg
CC(=O)c1ccc(N2CCN(C(=O)c3cc(N)ccc3N3CCOCC3)CC2)c(F)c1,> 30000 nM,> 30000 nM,
Cc1cccc(N2CCN(C(=O)c3cc([N+](=O)[O-])ccc3N3CCOCC3)CC2)c1,1100 nM,4000 nM,
O=C(c1cc([N+](=O)[O-])ccc1N1CCOCC1)N1CCN(c2cccc(C(F)(F)F)c2)CC1,400 nM,300 nM,
CC(=O)c1ccc(N2CCN(C(=O)c3cc(S(C)(=O)=O)ccc3OC(C)C)CC2)c(F)c1,39 nM,> 30000 nM,
O=C(c1cc([N+](=O)[O-])ccc1N1CCOCC1)N1CCN(c2ccc(Cl)cc2)CC1,310 nM,1170 nM,
CC(=O)c1ccc(N2CCN(C(=O)c3cc([N+](=O)[O-])ccc3N)CC2)c(F)c1,> 10000 nM,3300 nM,
CCCS(=O)(=O)c1ccc(N2CCOCC2)c(C(=O)N2CCN(c3ccc(C(C)=O)cc3F)CC2)c1,1600 nM,> 30000 nM,
CS(=O)(=O)c1ccc(N2CCN(C(=O)c3cc([N+](=O)[O-])ccc3N3CCOCC3)CC2)cc1,110 nM,2100 nM,
CC(=O)c1ccc(N2CCN(C(=O)c3cc([N+](=O)[O-])ccc3NCC3CCCCC3)CC2)c(F)c1,> 10000 nM,,
O=C(c1cc([N+](=O)[O-])ccc1N1CCOCC1)N1CCN(c2ncc(C(F)(F)F)cc2Cl)CC1,47 nM,> 30000 nM,
COc1ccccc1N1CCN(C(=O)c2cc([N+](=O)[O-])ccc2N2CCOCC2)CC1,> 10000 nM,13400 nM,
O=C(c1cc([N+](=O)[O-])ccc1N1CCOCC1)N1CCN(c2cccc(Cl)c2)CC1,700 nM,3100 nM,
CC(=O)c1ccc(N2CCN(C(=O)c3cc(C#N)ccc3N3CCOCC3)CC2)c(F)c1,180 nM,13000 nM,Papp [6]: 6.1 ×10⁻⁶ cm/s; solubility [4]: < 1 µg/mL; clearance (Liver microsomes [7]): 53 µL/min/mg; Ratio EC50 (Homo sapiens): 72; clearance (Liver microsomes [5]): 31 µL/min/mg
